Seven compounds from ChEMBL document CHEMBL3227992, “Glycerides as prodrugs. 1. Synthesis and antiinflammatory activity of 1,3-bis(alkanoyl)-2-(O-acetylsalicyloyl)glycerides (aspirin triglycerides)” (J Med Chem, 1979) can be followed below.

Activity calls are given as the source filed them. The calls are words filed in the database; no cut-off is given here.

The test system of series [1] is Rattus norvegicus. Put plainly: Antiinflammatory activity in Sprague-Dawley rat assessed as inhibition of carrageenin-induced hind paw swelling at 323 umol/kg, po administered 2 hrs prior to carrageenin challenge measured after 3 hrs by volumetric transducer analysis relative to aspirin. The class given is functional. The essentials:
(§1)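 Male Sprague-Dawley rats (170-200 g) were fasted overnight with water ad libitum. Compounds were suspended in 0.5% (w/v) methylcellulose with a drop of Tween 80 and given orally 2 h before a subplantar injection of 0.1 mL of 1.5% carrageenin. Paw volume was read before and 3 h after injection by immersion in a mercury vessel linked to a volumetric transducer and polygraph.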
In general terms: Carrageenan injected into the paw causes an acute inflammation.

Series [2] deals with Rattus norvegicus. The series is described as follows: Ulcerogenicity in Sprague-Dawley rat assessed as gastric lesions at 444 umol/kg, po. The class given is toxicity, organism-based, Stomach. As to conditions: in vivo. The gist of the method: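 Rats were fasted overnight and dosed orally with compound in 0.5% methylcellulose plus Tween 80. Stomachs were examined for gastric lesions by the Brodie and Hansen method. Lesion incidence counted animals with a lesion of 1 mm or longer, expressed relative to plain aspirin.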

Series [3] deals with Rattus norvegicus. Put plainly: Antiinflammatory activity in Sprague-Dawley rat assessed as inhibition of carrageenin-induced hind paw swelling at 444 umol/kg, po administered 2 hrs prior to carrageenin challenge measured after 3 hrs by volumetric transducer analysis relative to aspirin. Format: functional. The gist of the method: as §1
Series [4] relates to Rattus norvegicus. Put plainly: Antiinflammatory activity in Sprague-Dawley rat assessed as inhibition of carrageenin-induced hind paw swelling at 394 umol/kg, po administered 2 hrs prior to carrageenin challenge measured after 3 hrs by volumetric transducer analysis relative to aspirin. The class given is functional. The gist of the method:
as §1

The test system of series [5] is Rattus norvegicus. Put plainly: Antiinflammatory activity in Sprague-Dawley rat assessed as inhibition of carrageenin-induced hind paw swelling at 273 umol/kg, po administered 2 hrs prior to carrageenin challenge measured after 3 hrs by volumetric transducer analysis relative to aspirin. The class given is functional. The essentials: as §1
The subject of series [6] is Plasma. The series is described as follows: Prodrug conversion in rat plasma assessed as salicylate level at 594 umol/kg, po measured after 24 hrs. Format: ADME, organism-based. The note with it: in vivo. The essentials: (§2)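 Rats were dosed orally, with the glyceride given as an emulsion. Plasma salicylate was followed from 15 min to 24 h after dosing and reported as mean levels. Absorption was estimated by comparing mean areas under the plasma salicylate curves with those after aspirin.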

The test system of series [7] is Plasma. The series is described as follows: Prodrug conversion in rat plasma assessed as salicylate level at 594 umol/kg, po measured after 15 mins. The class given is ADME, organism-based. The note with it: in vivo, 0.25 h. The gist of the method:
as §2

Series [8] is described as follows: Drug absorption in rat at 1192 umol/kg, po administered as emulsified solution. The class given is ADME, organism-based. The note with it: in vivo, read-out: Drug absorption. The gist of the method: as §2
Series [9] relates to Plasma. The series is described as follows: Prodrug conversion in rat plasma assessed as salicylate level at 1192 umol/kg, po administered as emulsified solution measured after 1 to 6 hrs. The class given is ADME, organism-based. The note with it: in vivo. The gist of the method: as §2
Series [10] has as its system Rattus norvegicus. Put plainly: Antipyretic activity against yeast-induced fever in rat assessed as prolonged duration of action at 1068 umol/kg, po relative to aspirin. The class given is functional, organism-based.
For series [11], the system named is Rattus norvegicus. The series is described as follows: Antipyretic activity against yeast-induced fever in rat assessed as delay in onset of activity at 1068 umol/kg, po relative to aspirin. The class given is functional, organism-based.
For series [12], the system named is Plasma. The series is described as follows: Prodrug conversion in rat plasma assessed as salicylate level at 1192 umol/kg, po administered as emulsified solution measured after 24 hrs. Format: ADME, organism-based. As to conditions: in vivo. The essentials: as §2

As a reminder, the inhibition in vivo is the relative decrease from the control value, in per cent.

As for `CCCCCCCCCCCC(=O)OCC(COC(=O)CCCCCCCCCCC)OC(=O)c1ccccc1OC(C)=O`, the inhibition in vivo at 323 µmol/kg in the series with Rattus norvegicus [1] was 44%.

On to `CCCC(=O)OCC(COC(=O)CCC)OC(=O)c1ccccc1OC(C)=O`, for which the Activity result in the series with Rattus norvegicus [2] is on record as “Non-toxic”. The inhibition in vivo at 444 µmol/kg in the series with Rattus norvegicus [3] worked out at 92%.

Take `CCCCCCCC(=O)OCC(COC(=O)CCCCCCC)OC(=O)c1ccccc1OC(C)=O`: the inhibition in vivo at 394 µmol/kg in the series on Rattus norvegicus [4] was found to be 60%.

With `CCCCCCCCCCCCCCCC(=O)OCC(COC(=O)CCCCCCCCCCCCCCC)OC(=O)c1ccccc1OC(C)=O`, in the series on Rattus norvegicus [5], the inhibition in vivo at 273 µmol/kg stood at 12%.

As to `CC(=O)OCC(COC(C)=O)OC(=O)c1ccccc1OC(C)=O`, in the series with Rattus norvegicus [2], the Activity entry is listed as “Toxic”. Moreover, the inhibition in vivo at 444 µmol/kg with Rattus norvegicus [3] came out at 48%.

Turning to `CC(=O)Oc1ccccc1C(=O)O` [ASPIRIN], the Activity result with Rattus norvegicus [2] is listed as “Toxic”. The Drug metabolism in the series with Plasma [6] turned out to be 24 µg/mL; with Plasma [7] it was 196 µg/mL.

Turning to `CCCCCCCCCC(=O)OCC(COC(=O)CCCCCCCCC)OC(=O)c1ccccc1OC(C)=O`, the Fa in [8] came to 100%. In addition, the Activity result with Rattus norvegicus [2] is “Non-toxic”. The inhibition in vivo at 444 µmol/kg in the series on Rattus norvegicus [3] amounted to 80%. Besides, the values for the Drug metabolism in the series on Plasma [9] and with Plasma [12] were 219 µg/mL and 61 µg/mL, respectively. Besides, the result with Rattus norvegicus [10] and in the series with Rattus norvegicus [11] was Active.
